Tests used:
Format in all cases: functional
DU-145 = assay: Cytotoxicity against human DU145 cells assessed as cell growth at 10^-5 M after 48 hrs by SRB assay; conditions: DU-145, 48 h, read-out: Activity
Procedure, shortened: (§1)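 NCI 60-cell-line one-dose primary screen: cells inoculated and preincubated 24–48 h, then test agent added at a single 10^-5 M concentration for a further 48 h. Endpoint is sulforhodamine B protein staining read spectrophotometrically. Reported as percent growth relative to untreated control cells.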

CCRF-CEM = assay: Growth inhibition of human CCRF-CEM cells after 48 hrs by SRB assay
Procedure, shortened: (§2)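 NCI panel of about 60 human tumor lines, 48 h continuous exposure at five 10-fold dilutions from 10^-4 to 10^-8 M. SRB protein staining was read as absorbance at time zero, in untreated controls and at each concentration. GI50 is the concentration giving 50% lower net protein increase than controls. TGI is where Ti = Tz, and LC50 is 50% protein loss versus start.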

HT-29 = assay: Growth inhibition of human HT-29 cells after 48 hrs by SRB assay; conditions: HT-29, 48 h; procedure, shortened: as §2
U-251 = assay: Growth inhibition of human U251 cells after 48 hrs by SRB assay; conditions: U-251, 48 h
Procedure, shortened: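 NCI 60-cell-line human tumor panel. Cells were inoculated and preincubated for 24–48 h, then exposed continuously to compound for 48 h. Primary screen used a single 10^-5 M concentration. Growth was measured by sulforhodamine B protein staining, read spectrophotometrically, and reported as percent growth versus untreated controls. Selected compounds were also run at five 10-fold dilutions (10^-4 to 10^-8 M) to derive GI50 from time-zero-corrected absorbances.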

OVCAR-3 [1] = assay: Growth inhibition of human OVCAR3 cells after 48 hrs by SRB assay; conditions: OVCAR-3, 48 h; procedure, shortened: as §2
OVCAR-4 = assay: Growth inhibition of human OVCAR4 cells after 48 hrs by SRB assay; conditions: OVCAR-4, 48 h; procedure, shortened: as §2
ACHN = assay: Growth inhibition of human ACHN cells after 48 hrs by SRB assay; procedure, shortened: as §2
PC-3 = assay: Growth inhibition of human PC3 cells after 48 hrs by SRB assay; conditions: PC-3, 48 h; procedure, shortened: as §2
MDA-MB-231 = assay: Growth inhibition of human MDA-MB-231 cells after 48 hrs by SRB assay; conditions: MDA-MB-231, 48 h; procedure, shortened: as §2
Aspergillus niger = assay: Antifungal activity against Aspergillus niger assessed as zone of inhibition at 0.1 mg/mL after 48 to 72 hrs by stiff-plate agar-diffusion method; conditions: read-out: DIZ
HOP-92 = assay: Cytotoxicity against human HOP92 cells assessed as cell growth at 10^-5 M after 48 hrs by SRB assay; conditions: HOP-92, 48 h, read-out: Activity; procedure, shortened: as §1
HCT-116 = assay: Cytotoxicity against human HCT116 cells assessed as cell growth at 10^-5 M after 48 hrs by SRB assay; conditions: HCT-116, 48 h, read-out: Activity; procedure, shortened: as §1
OVCAR-3 [2] = assay: Cytotoxicity against human OVCAR3 cells assessed as cell growth at 10^-5 M after 48 hrs by SRB assay; conditions: OVCAR-3, 48 h, read-out: Activity
Procedure, shortened: (§3)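 NCI human tumor cell line panel from nine cancer types. Each line was inoculated and preincubated 24–48 h, then exposed to a single concentration (10^-5 M) for 48 h. Growth was read by sulforhodamine B protein staining, measured spectrophotometrically. Value reported as percent growth of treated cells relative to untreated controls.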

HOP-62 = assay: Cytotoxicity against human HOP62 cells assessed as cell growth at 10^-5 M after 48 hrs by SRB assay; conditions: HOP-62, 48 h, read-out: Activity; procedure, shortened: as §1
NCI-H460 = assay: Cytotoxicity against human NCI-H460 cells assessed as cell growth at 10^-5 M after 48 hrs by SRB assay; conditions: NCI-H460, 48 h, read-out: Activity; procedure, shortened: as §3
[3] = read-out: pLC50 (the source's name) (converted)

CCC1C2CCC(C2)C1NC(=O)CSc1nc2ccccc2c2nc(=O)c(-c3ccc(OC)cc3)nn12 (stereo unspecified)
growth at 10 µM (DU-145): -32% | GI50 (CCRF-CEM): 2 µM | CC50 (CCRF-CEM; [3]): > 50.1 µM | TGI (CCRF-CEM; read-out: pTGI): > 50.1 µM | GI50 (HT-29): 3.24 µM | CC50 (HT-29; [3]): > 50.1 µM | TGI (HT-29; read-out: pTGI): > 50.1 µM | GI50 (U-251): 1 µM | CC50 (U-251; [3]): 5.75 µM | TGI (U-251; read-out: pTGI (converted)): 2.29 µM | GI50 (OVCAR-3 [1]): 1.48 µM | CC50 (OVCAR-3 [1]; [3]): 28.2 µM | TGI (OVCAR-3 [1]; read-out: pTGI (converted)): 5.62 µM | GI50 (OVCAR-4): 1.66 µM | CC50 (OVCAR-4; [3]): 43.7 µM | TGI (OVCAR-4; read-out: pTGI (converted)): 6.31 µM | GI50 (ACHN): 1.91 µM | CC50 (ACHN; [3]): > 50.1 µM | TGI (ACHN; read-out: pTGI): > 50.1 µM | GI50 (PC-3): 2.82 µM | CC50 (PC-3; [3]): > 50.1 µM | TGI (PC-3; read-out: pTGI (converted)): 24.5 µM | GI50 (MDA-MB-231): 3.09 µM | CC50 (MDA-MB-231; [3]): > 50.1 µM | TGI (MDA-MB-231; read-out: pTGI (converted)): 20.9 µM | zone of inhibition at 100 µg/mL (Aspergillus niger): 0 mm | growth at 10 µM (HOP-92): 57% | growth at 10 µM (HCT-116): 64.3% | growth at 10 µM (OVCAR-3 [2]): -69.7% | growth at 10 µM (HOP-62): -19.5% | growth at 10 µM (NCI-H460): 56%

Reference: ChEMBL document CHEMBL1914438, “Synthesis and biological activity of novel N-cycloalkyl-(cycloalkylaryl)-2-[(3-R-2-oxo-2H-[1,2,4]triazino[2,3-c]quinazoline-6-yl)thio]acetamides” (2011)
